ChEMBL document CHEMBL5107974, “Design, synthesis, and biological evaluation of new thalidomide-donepezil hybrids as neuroprotective agents targeting cholinesterases and neuroinflammation” (RSC Med Chem, 2022)
Active and inactive are the calls of the source. No cut-off for these calls is given here.

Key:
[1] = molecular target: Acetylcholinesterase (Electrophorus electricus) (UniProt O42275); assay: Inhibition of electric eel AChE using […] as a substrate at 30 uM incubated for 10 mins by DTNB reagent based Ellman's method
Acetylcholinesterase (Electrophorus electricus), sequence (O42275 24-633 limits assumed): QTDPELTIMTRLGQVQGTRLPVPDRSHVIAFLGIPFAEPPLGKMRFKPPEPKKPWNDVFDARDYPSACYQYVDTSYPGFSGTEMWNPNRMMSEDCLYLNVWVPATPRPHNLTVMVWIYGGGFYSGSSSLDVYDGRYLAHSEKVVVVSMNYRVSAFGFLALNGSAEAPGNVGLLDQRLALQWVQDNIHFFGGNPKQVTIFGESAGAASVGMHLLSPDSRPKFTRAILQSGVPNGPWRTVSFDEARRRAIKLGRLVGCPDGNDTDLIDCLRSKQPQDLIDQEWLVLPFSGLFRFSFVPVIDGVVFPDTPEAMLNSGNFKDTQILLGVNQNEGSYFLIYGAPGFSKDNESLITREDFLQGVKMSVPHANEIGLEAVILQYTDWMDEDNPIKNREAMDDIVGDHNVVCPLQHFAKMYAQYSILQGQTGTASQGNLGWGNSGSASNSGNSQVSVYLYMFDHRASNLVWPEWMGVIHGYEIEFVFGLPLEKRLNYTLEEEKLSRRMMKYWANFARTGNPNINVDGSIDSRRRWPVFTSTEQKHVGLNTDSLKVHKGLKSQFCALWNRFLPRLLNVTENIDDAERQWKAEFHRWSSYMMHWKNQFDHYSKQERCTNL
Procedure, shortened: (§1)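 Ellman method in Tris-HCl 0.02 M pH 7.5 with BSA, inhibitor at 30 uM final, DMSO 0.2% vehicle as negative control. Enzyme (eeAChE or equine serum BuChE) with DTNB preincubated 10 min at room temperature; acetylthiocholine or butyrylthiocholine iodide added, absorbance at 415 nm after 10 min. Activity as % of DMSO control, blank-corrected; triplicate.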

[2] = molecular target: Cholinesterase (Equus caballus) (UniProt P81908); assay: Inhibition of equine serum BuChE using S-butyrylthiocholine iodide as a substrate at 30 uM incubated for 10 mins by DTNB reagent based Ellman's method; assay type: cell-free; procedure, shortened: as §1
Cholinesterase (Equus caballus), sequence (P81908 whole entry): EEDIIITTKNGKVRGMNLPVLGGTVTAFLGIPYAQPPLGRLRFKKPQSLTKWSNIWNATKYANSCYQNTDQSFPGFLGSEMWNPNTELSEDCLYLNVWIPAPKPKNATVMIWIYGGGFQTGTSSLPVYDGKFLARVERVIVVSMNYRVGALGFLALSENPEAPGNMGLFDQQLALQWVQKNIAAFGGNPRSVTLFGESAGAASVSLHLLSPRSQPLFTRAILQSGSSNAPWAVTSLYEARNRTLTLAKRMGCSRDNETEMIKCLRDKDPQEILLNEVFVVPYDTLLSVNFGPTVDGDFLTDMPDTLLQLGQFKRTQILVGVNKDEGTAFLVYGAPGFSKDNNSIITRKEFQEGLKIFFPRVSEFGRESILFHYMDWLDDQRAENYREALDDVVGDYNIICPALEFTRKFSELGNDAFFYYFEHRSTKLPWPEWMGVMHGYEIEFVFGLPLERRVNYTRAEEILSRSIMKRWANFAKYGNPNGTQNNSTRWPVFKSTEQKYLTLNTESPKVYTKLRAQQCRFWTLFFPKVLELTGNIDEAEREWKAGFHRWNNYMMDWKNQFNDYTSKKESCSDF

SH-SY5Y [3] = assay: Cytotoxicity against human SH-SY5Y cells assessed as reduction in cell viability at 80 uM incubated for 24 hrs by MTT assay; assay type: functional
Procedure, shortened: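 SH-SY5Y cells seeded at 2×10^4 per well, grown 24 h, then treated 24 h at 37 °C (range 2.5–80 uM). MTT 0.5 mg mL-1 in HBSS for 2 h; formazan dissolved in isopropanol, read at 570 nm (reference 690 nm). Viability relative to untreated cells; mean ± SEM of three independent experiments.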

THP-1 [4] = assay: Anti-inflammatory activity in human THP-1 cells assessed as inhibition of LPS-induced IL-1beta expression at 10 uM incubated for 24 hrs by RT-PCR analysis; assay type: functional
Procedure, shortened: (§2)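 THP-1 monocytes differentiated to microglia-like cells with PMA 5 ng mL-1 for 24 h, then exposed 24 h to LPS 1 ug mL-1 together with compound (10 uM). RNA extracted; expression by quantitative RT-PCR, relative quantification by 2^-ΔΔCt with untreated cells as control. Mean ± SEM of three independent experiments.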

Rattus norvegicus [5] = assay: Anti-inflammatory activity in LPS-induced Wistar rat assessed as increase in traveled distance at po dosed measured upto 24 hrs by open field test; assay type: functional, organism-based
Procedure, shortened: (§3)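 Adult male Wistar rats (n = 7–8 per group), overnight 8 h fast; vehicle or compound by gavage, then LPS or saline intraperitoneally. 2 h after LPS, each rat was placed in the centre of a circular open-field arena and filmed for 5 min. Distance travelled and immobility time were scored by video tracking. Results given as mean ± SEM.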

[6] = Permeability of compound in PBS buffer at pH 6.6 by PAMPA-GIT assay; assay type: ADME
Procedure, shortened: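 PAMPA-GIT: 10 μM compound in PBS pH 6.6 as donor, filter coated with soy L-α-phosphatidylcholine (20 mg/mL in dodecane). Acceptor was PBS pH 7.4:DMSO (95:5). Plates shaken at 50 rpm for 8 h at room temperature. Run in triplicate; absorbed fraction (Fa%) classed high, medium or low.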

[7] = Permeability of compound in PBS buffer at pH 7.4 by PAMPA-BBB assay; assay type: ADME; settings: read-out: permeability
Procedure, shortened: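 PAMPA-BBB: compound dissolved in ethanol, diluted with PBS pH 7.4 and filtered, then added in triplicate to a donor filter coated with porcine brain polar lipid (20 mg/mL in dodecane). Acceptor was PBS pH 7.4:ethanol (70:30). Incubated 2 h 45 min at about 25 °C, humidified. Donor and acceptor concentrations read by UV; compounds classed BBB+ or BBB−.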

Rattus norvegicus [8] = assay: Anti-inflammatory activity in LPS-induced Wistar rat assessed as increase in food intake at po dosed measured upto 24 hrs; assay type: functional, organism-based
Procedure, shortened: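 Adult male Wistar rats (n = 7 per group), housed individually; overnight 8 h fast, then food removed 2 h on the test day. Vehicle or compound was given by gavage, then LPS or saline intraperitoneally. Pre-weighed pelleted feed was reintroduced and weighed at 2, 4, 6 and 24 h. Results given as mean ± SEM.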

Acetylcholinesterase = Acetylcholinesterase (Electrophorus electricus, UniProt O42275); assay: Inhibition of electric eel AChE using […] as a substrate incubated for 10 mins by DTNB reagent based Ellman's method
Acetylcholinesterase, sequence (O42275 whole entry): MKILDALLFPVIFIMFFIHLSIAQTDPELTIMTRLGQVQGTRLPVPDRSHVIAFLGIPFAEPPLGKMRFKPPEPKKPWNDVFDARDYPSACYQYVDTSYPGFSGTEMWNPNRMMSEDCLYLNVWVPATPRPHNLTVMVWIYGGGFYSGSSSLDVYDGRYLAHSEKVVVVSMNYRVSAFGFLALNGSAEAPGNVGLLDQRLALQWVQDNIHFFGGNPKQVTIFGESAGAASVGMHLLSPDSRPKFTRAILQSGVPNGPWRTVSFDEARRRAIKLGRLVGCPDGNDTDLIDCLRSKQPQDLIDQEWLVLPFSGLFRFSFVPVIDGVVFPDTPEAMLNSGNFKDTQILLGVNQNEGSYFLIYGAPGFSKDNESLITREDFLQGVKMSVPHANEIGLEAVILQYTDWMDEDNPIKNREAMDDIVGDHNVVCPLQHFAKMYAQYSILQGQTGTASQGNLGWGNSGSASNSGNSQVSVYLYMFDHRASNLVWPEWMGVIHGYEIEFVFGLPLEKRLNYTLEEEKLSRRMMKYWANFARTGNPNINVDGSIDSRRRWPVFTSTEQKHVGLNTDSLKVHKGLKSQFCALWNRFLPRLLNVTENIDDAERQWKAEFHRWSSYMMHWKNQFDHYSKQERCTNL

THP-1 [9] = assay: Anti-inflammatory activity in human THP-1 cells assessed as inhibition of LPS-induced iNOS expression at 10 uM incubated for 24 hrs by RT-PCR analysis; assay type: functional; procedure, shortened: as §2
Rattus norvegicus [10] = assay: Anti-inflammatory activity in LPS-induced Wistar rat assessed as decrease in immobility time at po dosed measured upto 24 hrs by open field test; assay type: functional, organism-based; procedure, shortened: as §3
SH-SY5Y [11] = assay: Neuronal plasticity in human SH-SY5Y cells assessed as increase in SYP gene expression at 10 uM incubated for 24 hrs by RT-PCR analysis; assay type: functional, cell-based
Procedure, shortened: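 SH-SY5Y cells grown in DMEM with 10% FBS and differentiated with retinoic acid (10 μM) for 6 days. Compound 10 μM for 24 h. RNA extracted, SYP mRNA measured by quantitative RT-PCR, relative quantity by 2^-ΔΔCt against untreated cells. Three independent experiments, mean ± SEM, Student's t-test.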

Row | Compound | inhibition [1] [%] | inhibition [2] [%] | also measured
1 | COc1ccc(CN2CCN(C(=O)CN3C(=O)c4ccccc4C3=O)CC2)cc1 | 17.1 | 25.4 | 
2 | O=C(CN1C(=O)c2ccccc2C1=O)N1CCN(c2ncccn2)CC1 | 39.6 | -5.36 | Activity (SH-SY5Y [3]): 50%
3 | O=C(CN1C(=O)c2ccccc2C1=O)N1CCN(c2ccc(Cl)cc2)CC1 | 8.11 | -2.09 | Activity (SH-SY5Y [3]): 50%
4 | O=C(CN1C(=O)c2ccccc2C1=O)N1CCN(Cc2ccc(Cl)cc2)CC1 | 7.82 | 1.26 | 
5 | O=C(CN1C(=O)c2ccccc2C1=O)N1CCN(c2ccc([N+](=O)[O-])cc2)CC1 | 16.9 | -4.97 | 
6 | Cc1ccc(N2CCN(C(=O)CN3C(=O)c4ccccc4C3=O)CC2)cc1 | 11.6 | 0.3 | 
7 | O=C(CN1C(=O)c2ccccc2C1=O)N1CCN(Cc2ccc(Br)cc2)CC1 | 8.38 | -1.37 | 
8 | O=C(CN1C(=O)c2ccccc2C1=O)N1CCN(c2ccncc2)CC1 | 85 | -4.47 | inhibition at 10 µM (THP-1 [4]): 39%; Activity (Rattus norvegicus [5]): Active; Fa [6]: 69.8%; Papp ([6]; read-out: permeability): 3.15 ×10⁻⁶ cm/s; Papp [7]: 13.9 ×10⁻⁶ cm/s; Activity (Rattus norvegicus [8]): Active; IC50 (Acetylcholinesterase): 3.15 µM; inhibition at 10 µM (THP-1 [9]): 43%; Activity (Rattus norvegicus [10]): Active; Activity (SH-SY5Y [11]): Active
